The source made the active and inactive calls. No cut-off for these calls is given here.
Tests used:
[1] = test system: Salmonella typhimurium; experiment: Mutagenic activity in Salmonella typhimurium TA1537 at 0.06 to 5 ug/plate by Ames test in presence of mouse liver S9 fraction; assay type: toxicity, organism-based; details: salmonella enterica subsp. enterica serovar typhimurium
Method in brief: (§1)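 Plate-incorporation Ames test on minimal glucose agar with 500 μL Aroclor-treated mouse liver S9 added. DMSO solutions were tested at five consecutive 3-fold dilutions from the highest non-toxic dose, in triplicate, with a DMSO negative control. Revertants were counted manually; a compound was scored mutagenic when revertants were at least twice the negative control for two or more consecutive doses.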

[2] = Stability of the compound in aqueous solution assessed as compound remaining at 1 mM at pH 1 after 1 hr by TLC analysis; assay type: physicochemical; details: read-out: Stability
Method in brief: (§2)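 DMSO stocks diluted to final 1 mM in KCl·HCl pH 1.0, citrate pH 6.0, Tris·HCl pH 7.4 or borax·HCl pH 9.0 buffer. Incubated 1 h at 37 °C, then ethyl acetate extracts checked by TLC for decomposition products.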

[3] = test system: Salmonella typhimurium; experiment: Mutagenic activity in Salmonella typhimurium TA1535 at 0.06 to 5 ug/plate by Ames test in presence of mouse liver S9 fraction; assay type: toxicity, organism-based; details: salmonella enterica subsp. enterica serovar typhimurium; method in brief: as §1
[4] = test system: Salmonella typhimurium; experiment: Mutagenic activity in Salmonella typhimurium TA100 at 0.06 to 5 ug/plate by Ames test; assay type: toxicity, organism-based; details: salmonella enterica subsp. enterica serovar typhimurium
Method in brief: (§3)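 Direct plate incubation on minimal glucose agar (Vogel-Bonner E). Compound toxicity to the bacteria was checked first. DMSO solutions were tested at five consecutive 3-fold dilutions, starting from the highest non-toxic dose, in triplicate, without metabolic activation. DMSO served as negative control. Revertants were counted manually; mutagenic = revertants at least double the negative control at two or more consecutive doses.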

[5] = test system: Trypanosoma cruzi; experiment: Antitrypanosomal activity against Trypanosoma cruzi Sylvio X-10 amastigotes infected in African green monkey Vero cells assessed as eradication of amastigotes at 5 uM after 5 days by optical microscopic analysis; assay type: functional, organism-based; details: in the assay text read “after 72 hrs” for “after 5 days”
Method in brief: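 VERO cells infected with Sylvio X-10 parasites were treated with 5 μM compound and examined by optic microscopy after 72 h of incubation for intracellular amastigotes and trypomastigotes.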

[6] = test system: Salmonella typhimurium; experiment: Mutagenic activity in Salmonella typhimurium TA98 at 3.1 to 250 ug/plate by Ames test; assay type: toxicity, organism-based; details: salmonella enterica subsp. enterica serovar typhimurium
Method in brief: (§4)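 Ames plate-incorporation assay with S. typhimurium TA98 in Vogel-Bonner E minimal glucose agar. Toxicity toward the bacteria was checked first. DMSO solutions were run in triplicate at five consecutive third-dilutions, starting at the highest non-toxic dose. Positive controls were 4-nitro-o-phenylenediamine (20.0 μg/plate) and 2-aminofluorene (10.0 μg/plate); DMSO was the negative control. Revertants were counted manually. A compound was called mutagenic when revertants were at least twice the negative control at two or more consecutive doses.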

[7] = Stability of the compound in aqueous solution assessed as compound remaining at 1 mM at pH 7.4 after 1 hr by TLC analysis; assay type: physicochemical; details: aqueous solution, pH 7.4; read-out: Stability; method in brief: as §2
[8] = Selectivity index, ratio of IC50 for human RBC to IC50 for Trypanosoma cruzi Sylvio X-10 amastigotes
Method in brief: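 Hemolysis: washed human erythrocytes (2% w/v in PBS) incubated 24 h at 37 °C with compound at final 50, 100 and 200 μM. Ten replicates per concentration. Hemoglobin release read at 405 nm against water lysis as 100%; amphotericin B 1.5 μM was the positive control. SI = IC50 red cells / parasite IC50 (Sylvio X-10 amastigotes or Tulahuen 2 epimastigotes).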

[9] = Selectivity index, ratio of IC50 for African green monkey Vero cells to IC50 for Trypanosoma cruzi Sylvio X-10 amastigotes; assay type: toxicity, cell-based; details: read-out: Ratio IC50
Method in brief: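 VERO cytotoxicity: cells exposed 48 h at 37 °C, 5% CO2 to serial dilutions from a maximum of 2000 μM (DMSO stocks; DMSO <0.1% control); growth inhibition read by MTT at 570 nm. Amastigote IC50: Sylvio X-10-infected VERO cells, five doses, infected cells counted among 300 (Giemsa), quadruplicate, three experiments, sigmoidal fit. SI = IC50 VERO / IC50 amastigote.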

[10] = test system: Salmonella typhimurium; experiment: Mutagenic activity in Salmonella typhimurium TA102 at 0.06 to 5 ug/plate by Ames test in presence of mouse liver S9 fraction; assay type: toxicity, organism-based; details: salmonella enterica subsp. enterica serovar typhimurium; method in brief: as §1
[11] = test system: Salmonella typhimurium; experiment: Mutagenic activity in Salmonella typhimurium TA1537 at 0.06 to 5 ug/plate by Ames test; assay type: toxicity, organism-based; details: salmonella enterica subsp. enterica serovar typhimurium; method in brief: as §3
[12] = test system: Salmonella typhimurium; experiment: Mutagenic activity in Salmonella typhimurium TA98 at 3.1 to 250 ug/plate by Ames test in presence of mouse liver S9 fraction; assay type: toxicity, organism-based; details: salmonella enterica subsp. enterica serovar typhimurium; method in brief: as §4
[13] = test system: Salmonella typhimurium; experiment: Mutagenic activity in Salmonella typhimurium TA100 at 0.06 to 5 ug/plate by Ames test in presence of mouse liver S9 fraction; assay type: toxicity, organism-based; details: salmonella enterica subsp. enterica serovar typhimurium; method in brief: as §1
[14] = test system: Salmonella typhimurium; experiment: Mutagenic activity in Salmonella typhimurium TA102 at 0.06 to 5 ug/plate by Ames test; assay type: toxicity, organism-based; details: salmonella enterica subsp. enterica serovar typhimurium; method in brief: as §3
[15] = Stability of the compound in aqueous solution assessed as compound remaining at 1 mM at pH 9 after 1 hr by TLC analysis; assay type: physicochemical; details: aqueous solution, pH 9; read-out: Stability; method in brief: as §2
[16] = test system: Trypanosoma cruzi; experiment: Antitrypanosomal activity against Trypanosoma cruzi Tulahuen 2 epimastigotes assessed as growth inhibition after 5 days; assay type: functional, organism-based; details: Trypanosoma cruzi, Tulahuen 2, 120 h
Method in brief: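 Epimastigotes were grown axenically at 28 °C in BHI-tryptose with 5% FBS and seeded from a 5–7 day culture at 1 × 10⁶ cells/mL. Drug from a DMSO stock was added (final DMSO ≤0.4%; the control contained 0.4% DMSO). Duplicates were run. A600 was read at day 5, and % inhibition was calculated relative to day-0 and control readings. IC50 = concentration that halves the absorbance ratio.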

[17] = test system: Trypanosoma cruzi; experiment: Antitrypanosomal activity against Trypanosoma cruzi Dm 28c epimastigotes assessed as growth inhibition after 5 days; assay type: functional, organism-based; details: 120 h
[18] = Selectivity index, ratio of IC50 for mouse J774.1 cells to IC50 for Trypanosoma cruzi Sylvio X-10 amastigotes; assay type: toxicity; details: read-out: Ratio IC50
Method in brief: (§5)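 J774.1 macrophages grown in DMEM with 10% heat-inactivated FCS and allowed to attach 48 h, then exposed 48 h at 37 °C to 12.5–400.0 μM. Triplicates. MTT 0.1 mg/mL for 3 h, read at 560 nm; IC50 by linear regression against the solvent control. SI = IC50 J774.1 / parasite IC50 (Sylvio X-10 amastigotes or Tulahuen 2 epimastigotes, the latter measured by A600 growth inhibition at day 5).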

[19] = Stability of the compound in eumulgin HRE 40, sodium oleate, soya phosphatidylcholine, cholesterol, and phosphate buffer at pH 7.4 at 4 degC; assay type: physicochemical
Method in brief: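 Storage stability of the compound in vehicle V2, a microemulsion of surfactant (Eumulgin HRE 40/sodium oleate/soya phosphatidylcholine, 10%), cholesterol oil phase (10%) and pH 7.4 phosphate buffer (80%), followed over 1 week at 4 °C.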

[20] = test system: Trypanosoma cruzi; experiment: Antitrypanosomal activity against Trypanosoma cruzi Sylvio X-10 amastigotes infected in African green monkey Vero cells assessed as eradication of amastigotes after 5 days by Giemsa staining-based assay; assay type: functional, organism-based; details: Sylvio X-10, Vero, 120 h
Method in brief: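 VERO cells in RPMI 1640 with 10% hiFCS were allowed to adhere for 24 h at 37 °C in 5% CO₂, then infected with tissue-derived trypomastigotes at 10:1. Free parasites were washed off after 24 h, and cultures were treated at five compound doses (text gives 72 h / 5 days). Cultures were methanol-fixed and Giemsa-stained, and infected cells were counted among 300. Quadruplicates were run in three independent experiments. IC50/IC90 were obtained by sigmoidal regression.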

[21] = test system: Salmonella typhimurium; experiment: Mutagenic activity in Salmonella typhimurium TA1535 at 0.06 to 5 ug/plate by Ames test; assay type: toxicity, organism-based; details: salmonella enterica subsp. enterica serovar typhimurium; method in brief: as §3
[22] = Stability of the compound in aqueous solution assessed as compound remaining at 1 mM at pH 6 after 1 hr by TLC analysis; assay type: physicochemical; details: aqueous solution, pH 6; read-out: Stability; method in brief: as §2
[23] = test system: Salmonella typhimurium; experiment: Mutagenic activity in Salmonella typhimurium TA1535 at […] ug/plate by Ames test; assay type: toxicity, organism-based; details: salmonella enterica subsp. enterica serovar typhimurium; method in brief: as §3
[24] = test system: Salmonella typhimurium; experiment: Mutagenic activity in Salmonella typhimurium TA98 at 6 to 500 ug/plate by Ames test in presence of mouse liver S9 fraction; assay type: toxicity, organism-based; details: salmonella enterica subsp. enterica serovar typhimurium; method in brief: as §4
[25] = test system: Salmonella typhimurium; experiment: Mutagenic activity in Salmonella typhimurium TA1537 at 0.03 to 0.2 ug/plate by Ames test; assay type: toxicity, organism-based; details: salmonella enterica subsp. enterica serovar typhimurium; method in brief: as §3
[26] = test system: Salmonella typhimurium; experiment: Mutagenic activity in Salmonella typhimurium TA1537 at 0.03 to 0.2 ug/plate by Ames test in presence of mouse liver S9 fraction; assay type: toxicity, organism-based; details: salmonella enterica subsp. enterica serovar typhimurium, in the assay text read “0.003 to 0.2 ug/plate” for “0.03 to 0.2 ug/plate”; method in brief: as §1
[27] = test system: Salmonella typhimurium; experiment: Mutagenic activity in Salmonella typhimurium TA100 at 3.09 to 250 ug/plate by Ames test; assay type: toxicity, organism-based; details: salmonella enterica subsp. enterica serovar typhimurium; method in brief: as §3
[28] = test system: Salmonella typhimurium; experiment: Mutagenic activity in Salmonella typhimurium TA98 at 6 to 500 ug/plate by Ames test; assay type: toxicity, organism-based; details: salmonella enterica subsp. enterica serovar typhimurium; method in brief: as §4
[29] = test system: Salmonella typhimurium; experiment: Mutagenic activity in Salmonella typhimurium TA100 at 3.09 to 250 ug/plate by Ames test in presence of mouse liver S9 fraction; assay type: toxicity, organism-based; details: salmonella enterica subsp. enterica serovar typhimurium; method in brief: as §1
[30] = test system: Trypanosoma cruzi; experiment: Antitrypanosomal activity against Trypanosoma cruzi Sylvio X-10 amastigotes infected in African green monkey Vero cells assessed as eradication of amastigotes after 72 hrs by Giemsa staining-based assay; details: Sylvio X-10, Vero
[31] = test system: Salmonella typhimurium; experiment: Mutagenic activity in Salmonella typhimurium TA102 at […] ug/plate by Ames test in presence of mouse liver S9 fraction; assay type: toxicity, organism-based; details: salmonella enterica subsp. enterica serovar typhimurium; method in brief: as §1
[32] = test system: Salmonella typhimurium; experiment: Mutagenic activity in Salmonella typhimurium TA1535 at […] ug/plate by Ames test in presence of mouse liver S9 fraction; assay type: toxicity, organism-based; details: salmonella enterica subsp. enterica serovar typhimurium; method in brief: as §1
[33] = test system: Salmonella typhimurium; experiment: Mutagenic activity in Salmonella typhimurium TA102 at […] ug/plate by Ames test; assay type: toxicity, organism-based; details: salmonella enterica subsp. enterica serovar typhimurium; method in brief: as §3
[34] = test system: Salmonella typhimurium; experiment: Mutagenic activity in Salmonella typhimurium TA98 at 0.3 to 40 ug/plate by Ames test in presence of mouse liver S9 fraction; assay type: toxicity, organism-based; details: salmonella enterica subsp. enterica serovar typhimurium; method in brief: as §4
[35] = Selectivity index, ratio of IC50 for mouse J774.1 cells to IC50 for Trypanosoma cruzi Tulahuen 2 epimastigotes; assay type: toxicity; details: read-out: Ratio IC50; method in brief: as §5
[36] = test system: Salmonella typhimurium; experiment: Mutagenic activity in Salmonella typhimurium TA98 at 0.3 to 40 ug/plate by Ames test; assay type: toxicity, organism-based; details: salmonella enterica subsp. enterica serovar typhimurium; method in brief: as §4

Br.C=CCn1c(-c2ccccc2)cs\c1=N/N=C/C=C/c1ccco1.O
Activity [1]: Non-toxic | remaining at 1 h, 1000 µM [2]: 90% | Activity [3]: Non-toxic | Activity [4]: Non-toxic | Activity [5]: Active | Activity [6]: Non-toxic | remaining at 1 h, 1000 µM [7]: > 95% | Ratio IC50 [8]: > 196 | selectivity ratio [9]: > 1000 | Activity [10]: Non-toxic | Activity [11]: Non-toxic | Activity [12]: Non-toxic | Activity [13]: Non-toxic | Activity [14]: Non-toxic | remaining at 1 h, 1000 µM [15]: > 95% | IC50 [16]: 3.2 µM | IC50 [17]: 4 µM | selectivity ratio [18]: > 120 | Stability [19]: Stable | IC50 [20]: < 0.24 µM | Activity [21]: Non-toxic | remaining at 1 h, 1000 µM [22]: > 95%

C=CCn1c(C)cs/c1=N/N=C/C=C/c1ccco1
remaining at 1 h, 1000 µM [2]: 90% | Activity [23]: Non-toxic | Activity [24]: Non-toxic | Activity [25]: Non-toxic | Activity [26]: Non-toxic | remaining at 1 h, 1000 µM [7]: > 95% | Activity [27]: Non-toxic | Activity [28]: Non-toxic | Activity [29]: Non-toxic | IC90 [30]: 51 µM | remaining at 1 h, 1000 µM [15]: > 95% | IC50 [16]: > 25 µM | Activity [31]: Non-toxic | Activity [32]: Non-toxic | IC50 [20]: 6.3 µM | remaining at 1 h, 1000 µM [22]: > 95% | Activity [33]: Non-toxic

C=CCn1c(C)cs\c1=N/N=C/C=C/c1cccs1
Activity [34]: Non-toxic | selectivity ratio [35]: < 7 | IC50 [16]: > 25 µM | Activity [36]: Non-toxic

Source: ChEMBL document CHEMBL3259808, “Optimization of antitrypanosomatid agents: identification of nonmutagenic drug candidates with in vivo activity” (J Med Chem, 2014)
